In ChEMBL document CHEMBL1131588, “A novel class of orally active non-peptide bradykinin B2 receptor antagonists. 2. Overcoming the species difference between guinea pig and man” (J Med Chem, 1998):

How the values were obtained:
[1] = molecular target: T1, B2 bradykinin receptor (Cavia porcellus, UniProt O70526); assay: Concentration required to inhibit specific binding of [3H]BK at 0.06 nM to Bradykinin receptor B2 in guinea pig ileum membrane preparations by 50%.; format: cell membranes
T1 sequence (O70526 whole entry): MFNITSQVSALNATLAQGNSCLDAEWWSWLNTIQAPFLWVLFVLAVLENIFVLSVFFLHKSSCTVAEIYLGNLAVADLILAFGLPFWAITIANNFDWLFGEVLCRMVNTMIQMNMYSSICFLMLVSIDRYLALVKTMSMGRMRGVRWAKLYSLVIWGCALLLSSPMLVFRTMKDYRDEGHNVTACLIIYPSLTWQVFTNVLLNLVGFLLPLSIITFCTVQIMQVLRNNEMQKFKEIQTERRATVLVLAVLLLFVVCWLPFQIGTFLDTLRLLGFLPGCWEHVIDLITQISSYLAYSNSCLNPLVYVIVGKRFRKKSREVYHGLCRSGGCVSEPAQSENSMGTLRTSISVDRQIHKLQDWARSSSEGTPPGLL
How it was run: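 Guinea pig ileal membranes (100000g pellet, pH 6.8 TES buffer with phenanthroline, bacitracin, DTT, captopril, 0.1% BSA), 0.2 mg protein/mL, incubated with 0.06 nM [3H]BK and compounds 60 min at room temperature; final DMSO below 3%. Filtration on glass fiber filters, scintillation counting; nonspecific binding with 1 µM BK. Three experiments in duplicate.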

[2] = molecular target: T2, B2 bradykinin receptor (Homo sapiens, UniProt P30411); assay: Concentration required to inhibit specific binding of [3H]BK at 1.2 nM to A-431 cells (human epidermoid carcinoma) which express Bradykinin receptor B2 by 50%.; format: cell-based
T2 sequence (P30411 whole entry): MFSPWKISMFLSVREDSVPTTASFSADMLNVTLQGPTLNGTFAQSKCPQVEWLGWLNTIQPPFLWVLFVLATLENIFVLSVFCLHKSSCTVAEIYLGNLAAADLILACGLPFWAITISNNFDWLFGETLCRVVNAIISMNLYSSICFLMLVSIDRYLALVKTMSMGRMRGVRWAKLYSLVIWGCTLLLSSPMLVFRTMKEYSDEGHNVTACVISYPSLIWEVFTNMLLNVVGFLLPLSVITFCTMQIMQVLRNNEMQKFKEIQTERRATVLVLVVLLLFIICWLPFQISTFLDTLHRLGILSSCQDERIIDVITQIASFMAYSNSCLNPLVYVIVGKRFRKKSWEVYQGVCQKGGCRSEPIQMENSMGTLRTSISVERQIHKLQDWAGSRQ

[3] = tested on: Cavia porcellus; assay: Compound tested in vivo for inhibition of Bradykinin induced Bronchoconstriction in anaesthetized guinea pig; % Inhibition at 3.2 mg/Kg p,o.; format: functional
How it was run: (§1)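 Male Hartley guinea pigs (470-750 g), fasted overnight, anesthetized with pentobarbital 30 mg/kg ip, cannulated (trachea, jugular vein, esophagus), ventilated 10 mL/kg at 60 breaths/min; alcuronium 0.5 mg/kg iv, propranolol 10 mg/kg sc. BK 5 µg/kg iv; peak rise in insufflation pressure (modified Konzett-Rössler).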

[4] = tested on: Cavia porcellus; assay: Compound tested in vivo for inhibition of Bradykinin induced Bronchoconstriction in anaesthetized guinea pig.(P<0.001); % Inhibition at 1 mg/Kg p,o.; format: functional; how it was run: as §1
[5] = tested on: Cavia porcellus; assay: Compound tested in vivo for inhibition of Bradykinin induced Bronchoconstriction in anaesthetized guinea pig.(P<0.01); % Inhibition at 1 mg/kg. p.o.; format: functional; conditions: route oral; how it was run: as §1
[6] = tested on: Cavia porcellus; assay: Compound tested in vivo for inhibition of Bradykinin induced Bronchoconstriction in anaesthetized guinea pig.(P<0.01); % Inhibition at 1 mg/Kg p,o.; format: functional; how it was run: as §1
[7] = tested on: Cavia porcellus; assay: Compound tested in vivo for inhibition of Bradykinin induced Bronchoconstriction in anaesthetized guinea pig.(P<0.001); % Inhibition at 3.2 mg/Kg p,o.; format: functional; how it was run: as §1
[8] = tested on: Cavia porcellus; assay: Compound tested in vivo for inhibition of Bradykinin induced Bronchoconstriction in anaesthetized guinea pig.(P<0.05); % Inhibition at 1 mg/Kg p,o.; format: functional; how it was run: as §1
[9] = tested on: Cavia porcellus; assay: Compound tested in vivo for inhibition of Bradykinin induced Bronchoconstriction in anaesthetized guinea pig.(P<0.01); % Inhibition at 3.2 mg/kg p.o.; format: functional; conditions: route oral; how it was run: as §1
[10] = tested on: Cavia porcellus; assay: Compound tested in vivo for inhibition of Bradykinin induced Bronchoconstriction in anaesthetized guinea pig.(P<0.001);% Inhibition at 3.2 mg/Kg p,o.; format: functional; how it was run: as §1
[11] = tested on: Cavia porcellus; assay: Compound tested in vivo for inhibition of Bradykinin induced Bronchoconstriction in anaesthetized guinea pig.(P<0.05); % Inhibition at 3.2 mg/Kg p,o.; format: functional; conditions: in the assay text read “0.32 mg/Kg” for “3.2 mg/Kg”; how it was run: as §1
[12] = tested on: Cavia porcellus; assay: Compound tested in vivo for inhibition of Bradykinin induced Bronchoconstriction in anaesthetized guinea pig.(P<0.01); % Inhibition at 3.2 mg/Kg p,o.; format: functional; how it was run: as §1
[13] = tested on: Cavia porcellus; assay: Compound tested in vivo for inhibition of Bradykinin induced Bronchoconstriction in anaesthetized guinea pig; % Inhibition at 1 mg/Kg p,o.; format: functional; how it was run: as §1

| SMILES | IC50 [1] [nM] | IC50 [2] [nM] | Inhibition [6] [%] | further results |
| --- | --- | --- | --- | --- |
| Cc1nc2c(OCc3c(Cl)ccc(N(C)C(=O)CNC(=O)NCc4ccccc4)c3Cl)cccn2c1Br.Cl | 11 | 570 |  | Inhibition [3]: 24.1% |
| CCCCCC(=O)NCC(=O)N(C)c1ccc(Cl)c(COc2cccn3c(Br)c(C)nc23)c1Cl | 5.6 | 240 |  |  |
| CNC(=O)c1ccc(/C=C/C(=O)NCC(=O)N(C)c2ccc(Cl)c(COc3cccn4c(Br)c(C)nc34)c2Cl)cc1.Cl | 0.5 | 1.5 |  | Inhibition [4]: 53.2% |
| CCCC(=O)NCC(=O)N(C)c1ccc(Cl)c(COc2cccn3c(Br)c(C)nc23)c1Cl |  | 610 |  | inhibition in vivo at 1 mg/kg [5]: 52.7% |
| COc1cccc(NC(=O)NCC(=O)N(C)c2ccc(Cl)c(COc3cccn4c(Br)c(C)nc34)c2Cl)c1.Cl | 2.3 | 200 | 0 |  |
| CNC(=O)c1ccc(/C=C/C(=O)NCC(=O)N(C)c2ccc(Cl)c(COc3cccn4c(Br)c(C)nc34)c2Cl)cn1.Cl.Cl | 0.36 | 9.1 | 89.4 |  |
| NC(N)=NCCC[C@@H](N)C(=O)N[C@@H](CCCN=C(N)N)C(=O)N1CCC[C@H]1C(=O)N1C[C@H](O)C[C@H]1C(=O)NCC(=O)N[C@@H](Cc1cccs1)C(=O)N[C@@H](CO)C(=O)N1Cc2ccccc2C[C@@H]1C(=O)N1[C@H](C(=O)N[C@@H](CCCN=C(N)N)C(=O)O)C[C@@H]2CCCC[C@@H]21 [ICATIBANT] | 0.09 |  |  |  |
| Cc1nc2c(OCc3c(Cl)ccc(N(C)C(=O)CNC(=O)CCc4ccccc4)c3Cl)cccn2c1Br | 1.4 | 350 |  |  |
| CC(=O)NCC(=O)N(C)c1ccc(Cl)c(COc2cccn3c(Br)c(C)nc23)c1Cl.Cl |  | 4100 |  | inhibition in vivo at 1 mg/kg [5]: 62.3%; Inhibition [7]: 94.2% |
| COCC(=O)Nc1cccc(NC(=O)NCC(=O)N(C)c2ccc(Cl)c(COc3cccn4c(Br)c(C)nc34)c2Cl)c1 | 2.7 | 75 |  |  |
| CCOC(=O)c1cccc(NC(=O)NCC(=O)N(C)c2ccc(Cl)c(COc3cccn4c(Br)c(C)nc34)c2Cl)c1 | 2.2 | 150 |  |  |
| Cc1nc2c(OCc3c(Cl)ccc(N(C)C(=O)CNC(=O)NC(=O)c4ccccc4)c3Cl)cccn2c1Br | 340 | 510 |  |  |
| Cc1ccccc1NC(=O)NCC(=O)N(C)c1ccc(Cl)c(COc2cccn3c(Br)c(C)nc23)c1Cl | 83 | 150 |  |  |
| CC(=O)Nc1ccc(/C=C/C(=O)NCC(=O)N(C)c2ccc(Cl)c(COc3cccn4c(Br)c(C)nc34)c2Cl)cn1.Cl.Cl | 0.38 | 2.4 |  | Inhibition [8]: 76.4% |
| Cc1nc2c(OCc3c(Cl)ccc(N(C)C(=O)CNC(=O)Nc4ccccc4)c3Cl)cccn2c1Br | 1.4 | 150 |  |  |
| Cc1nc2c(OCc3c(Cl)ccc(N(C)C(=O)CNC(=O)/C=C\c4ccccc4)c3Cl)cccn2c1Br | 0.78 | 120 |  | inhibition in vivo at 1 mg/kg [5]: 0% |
| Cc1nc2c(OCc3c(Cl)ccc(N(C)C(=O)CNC(=O)COc4ccccc4)c3Cl)cccn2c1Br | 4.2 | 510 |  |  |
| CNC(=O)Nc1ccc(/C=C/C(=O)NCC(=O)N(C)c2ccc(Cl)c(COc3cccn4c(Br)c(C)nc34)c2Cl)cc1.Cl | 0.89 | 2.6 | 18.8 |  |
| Cc1cccc(NC(=O)NCC(=O)N(C)c2ccc(Cl)c(COc3cccn4c(Br)c(C)nc34)c2Cl)c1 | 2.7 | 140 |  | inhibition in vivo at 3.2 mg/kg [9]: 27.4% |

| SMILES | IC50 [1] [nM] | IC50 [2] [nM] | Inhibition [6] [%] | further results |
| --- | --- | --- | --- | --- |
| Cc1nc2c(OCc3c(Cl)ccc(N(C)C(=O)CNC(=O)/C=C/c4ccc(NS(C)(=O)=O)cc4)c3Cl)cccn2c1Br | 3.9 | 4.8 |  |  |
| COCCNC(=O)c1cccc(NC(=O)NCC(=O)N(C)c2ccc(Cl)c(COc3cccn4c(Br)c(C)nc34)c2Cl)c1.Cl | 0.79 | 20 | 16.1 |  |
| Cc1nc2c(OCc3c(Cl)ccc(N(C)C(=O)CNC(=O)Nc4cccc(C#N)c4)c3Cl)cccn2c1Br.Cl | 1.4 | 190 | 4.7 |  |
| Cc1nc2c(OCc3c(Cl)ccc(N(C)C(=O)CNC(=O)Nc4cccc(C(=O)N(C)C)c4)c3Cl)cccn2c1Br.Cl | 0.76 | 20 | 23.2 |  |
| CCNC(=O)NCC(=O)N(C)c1ccc(Cl)c(COc2cccn3c(Br)c(C)nc23)c1Cl |  | 3000 |  | inhibition in vivo at 1 mg/kg [5]: 57.2%; Inhibition [7]: 78.1% |
| CC(=O)c1cccc(NC(=O)NCC(=O)N(C)c2ccc(Cl)c(COc3cccn4c(Br)c(C)nc34)c2Cl)c1.Cl | 0.79 | 61 | 24.9 |  |
| Cc1nc2c(OCc3c(Cl)ccc(N(C)C(=O)CNC(=O)Nc4cccc(C(=O)O)c4)c3Cl)cccn2c1Br | 63 | 5200 |  |  |
| Cc1nc2c(OCc3c(Cl)ccc(N(C)C(=O)CNC(=O)Nc4cccc([N+](=O)[O-])c4)c3Cl)cccn2c1Br | 4.2 | 180 |  | inhibition in vivo at 1 mg/kg [5]: 13.6% |
| Cc1nc2c(OCc3c(Cl)ccc(N(C)C(=O)CNC(=O)CN(C)C)c3Cl)cccn2c1Br |  | 830 |  | Inhibition [10]: 92.8%; inhibition in vivo at 1 mg/kg [5]: 72.4% |
| Cc1nc2c(OCc3c(Cl)ccc(N(C)C(=O)CNC(=O)/C=C/c4ccc(C(=O)N(C)C)nc4)c3Cl)cccn2c1Br.Cl.Cl | 0.44 | 3.7 | 92.4 |  |
| Cc1nc2c(OCc3c(Cl)ccc(N(C)C(=O)CNC(=O)/C=C/c4ccc(C(=O)N(C)C)cc4)c3Cl)cccn2c1Br.Cl | 0.66 | 1.4 | 86.7 | Inhibition [11]: 74.8% |
| CC(=O)N(C)c1ccc(/C=C/C(=O)NCC(=O)N(C)c2ccc(Cl)c(COc3cccn4c(Br)c(C)nc34)c2Cl)cc1.Cl | 1.1 | 16 | 84.3 |  |
| Cc1ccc(NC(=O)NCC(=O)N(C)c2ccc(Cl)c(COc3cccn4c(Br)c(C)nc34)c2Cl)cc1.Cl | 12 | 260 |  | Inhibition [12]: 35% |
| CC(=O)Nc1ccc(/C=C/C(=O)NCC(=O)N(C)c2ccc(Cl)c(COc3cccn4c(Br)c(C)nc34)c2Cl)cc1.Cl | 0.55 | 1.6 |  | Inhibition [13]: 20.7% |
| Cc1nc2c(OCc3c(Cl)ccc(N(C)C(=O)CNC(=O)Nc4cccc(N)c4)c3Cl)cccn2c1Br | 15 | > 1000 |  |  |
| Cc1nc2c(OCc3c(Cl)ccc(N(C)C(=O)CNC(=O)CCCc4ccccc4)c3Cl)cccn2c1Br | 8.9 | 480 |  |  |
| Cc1nc2c(OCc3c(Cl)ccc(N(C)C(=O)CNC(=O)Cc4ccccc4)c3Cl)cccn2c1Br.Cl | 5.3 | 670 |  | Inhibition [3]: 19.8% |
| Cc1nc2c(OCc3c(Cl)ccc(N(C)C(=O)CNC(=O)Nc4cccc(Cl)c4)c3Cl)cccn2c1Br.Cl | 3.8 | 1900 | 14.5 |  |
| Cc1nc2c(OCc3c(Cl)ccc(N(C)C(=O)CNC(=O)/C=C/c4ccc(N5CCCC5=O)cc4)c3Cl)cccn2c1Br.Cl | 0.59 | 4.1 | 82 |  |
